Test results from ChEMBL document CHEMBL4382192, “Discovery of a potent dual ALK and EGFR T790M inhibitor” (Eur J Med Chem, 2017).

How the values were obtained:
[1] = target: Tyrosine-protein kinase receptor UFO (Homo sapiens) (UniProt P30530); test: Binding affinity to wild-type human partial length AXL (R497 to Y821 residues) expressed in bacterial expression system assessed as residual binding level at 1 uM by Kinomescan method relative to control
[2] = target: Muscle, skeletal receptor tyrosine-protein kinase (Homo sapiens) (UniProt O15146); test: Binding affinity to wild-type human partial length MUSK (M553 to V869 residues) expressed in bacterial expression system assessed as residual binding level at 1 uM by Kinomescan method relative to control
[3] = target: Mast/stem cell growth factor receptor Kit (Homo sapiens) (UniProt P10721); test: Binding affinity to wild-type human partial length autoinhibited KIT (Y545 to D952 residues) expressed in mammalian expression system assessed as residual binding level at 1 uM by Kinomescan method relative to control
[4] = target: Phosphatidylinositol 4,5-bisphosphate 3-kinase catalytic subunit gamma isoform (Homo sapiens) (UniProt P48736); test: Binding affinity to wild-type human partial length PIK3CG (S144 to A1102 residues) expressed in mammalian expression system assessed as residual binding level at 1 uM by Kinomescan method relative to control
[5] = test system: eIF-2-alpha kinase GCN2 (Homo sapiens), Q9P2K8 [S808G]; test: Binding affinity to wild-type human partial length GCN2 kinase domain 2 (R585 to T1018 residues) S808G mutant expressed in bacterial expression system assessed as residual binding level at 1 uM by Kinomescan method relative to control
[6] = target: Mitogen-activated protein kinase kinase kinase 2 (Homo sapiens) (UniProt Q9Y2U5); test: Binding affinity to wild-type human partial length MAP3K2 (S315 to H619 residues) expressed in mammalian expression system assessed as residual binding level at 1 uM by Kinomescan method relative to control
[7] = target: Mitogen-activated protein kinase 12 (Homo sapiens) (UniProt P53778); test: Binding affinity to wild-type human full length p38-gamma (M1 to L367 residues) expressed in mammalian expression system assessed as residual binding level at 1 uM by Kinomescan method relative to control
[8] = target: Fibroblast growth factor receptor 3 (Homo sapiens) (UniProt P22607); test: Binding affinity to wild-type human partial length FGFR3 (R442 to S771 residues) expressed in bacterial expression system assessed as residual binding level at 1 uM by Kinomescan method relative to control
[9] = target: Cyclin-dependent kinase 3 (Homo sapiens) (UniProt Q00526); test: Binding affinity to wild-type human full length CDK3 (M1 to H305 residues) expressed in bacterial expression system assessed as residual binding level at 1 uM by Kinomescan method relative to control
[10] = target: RAC-gamma serine/threonine-protein kinase (Homo sapiens) (UniProt Q9Y243); test: Binding affinity to wild-type human partial length AKT3 expressed in bacterial expression system assessed as residual binding level at 1 uM by Kinomescan method relative to control
[11] = test system: Epidermal growth factor receptor (Homo sapiens), P00533 [UNDEFINED MUTATION]; test: Binding affinity to human partial length EGFR L747-E749del/A750P mutant expressed in bacterial expression system assessed as residual binding level at 1 uM by Kinomescan method relative to control
Outline: (§1)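 Kinome-wide selectivity panel run by the KINOMEscan method, with the test compound at a single concentration of 1 μM. Wild-type and mutant kinases were profiled in the same screen.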

[12] = target: Serine/threonine-protein kinase 4 (Homo sapiens) (UniProt Q13043); test: Binding affinity to wild-type human full length MST1 (M1 to F487 residues) expressed in bacterial expression system assessed as residual binding level at 1 uM by Kinomescan method relative to control
Outline: (§2)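 Single-point kinome-wide KINOMEscan binding panel, test compound at 1 μM, run by the provider's standard protocol.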

[13] = target: Fibroblast growth factor receptor 4 (Homo sapiens) (UniProt P22455); test: Binding affinity to wild-type human partial length FGFR4 (G402 to E713 residues) expressed in bacterial expression system assessed as residual binding level at 1 uM by Kinomescan method relative to control
[14] = test system: Epidermal growth factor receptor (Homo sapiens), P00533 [UNDEFINED MUTATION]; test: Binding affinity to human partial length EGFR L747-T751del/Sins mutant expressed in bacterial expression system assessed as residual binding level at 1 uM by Kinomescan method relative to control; outline: as §1
[15] = target: Tyrosine-protein kinase Fgr (Homo sapiens) (UniProt P09769); test: Binding affinity to wild-type human partial length FGR (L233 to T529 residues) expressed in bacterial expression system assessed as residual binding level at 1 uM by Kinomescan method relative to control
[16] = target: Tyrosine-protein kinase Lck (Homo sapiens) (UniProt P06239); test: Binding affinity to wild-type human partial length LCK (R207 to P509 residues) expressed in bacterial expression system assessed as residual binding level at 1 uM by Kinomescan method relative to control
[17] = target: Ankyrin repeat and protein kinase domain-containing protein 1 (Homo sapiens) (UniProt Q8NFD2); test: Binding affinity to wild-type human partial length ANKK1 (M1 to A305 residues) expressed in mammalian expression system assessed as residual binding level at 1 uM by Kinomescan method relative to control
[18] = target: Phosphatidylinositol 4-kinase beta (Homo sapiens) (UniProt Q9UBF8); test: Binding affinity to wild-type human full length PIK4CB (M1 to M828 residues) expressed in mammalian expression system assessed as residual binding level at 1 uM by Kinomescan method relative to control; outline: as §2
[19] = target: Cyclin-dependent kinase-like 1 (Homo sapiens) (UniProt Q00532); test: Binding affinity to wild-type human full length CDKL1 (M1 to I358 residues) expressed in mammalian expression system assessed as residual binding level at 1 uM by Kinomescan method relative to control
[20] = target: Ribosomal protein S6 kinase alpha-2 (Homo sapiens) (UniProt Q15349); test: Binding affinity to wild-type human partial length N-terminal RSK3 kinase domain 1 (M1 to Q385 residues) expressed in bacterial expression system assessed as residual binding level at 1 uM by Kinomescan method relative to control
[21] = target: Serine/threonine-protein kinase WNK4 (Homo sapiens) (UniProt Q96J92); test: Binding affinity to wild-type human partial length WNK4 (A31 to D461 residues) expressed in mammalian expression system assessed as residual binding level at 1 uM by Kinomescan method relative to control
[22] = target: Mitogen-activated protein kinase kinase kinase 9 (Homo sapiens) (UniProt P80192); test: Binding affinity to wild-type human partial length MLK1 (V88 to W426 residues) expressed in bacterial expression system assessed as residual binding level at 1 uM by Kinomescan method relative to control
[23] = target: Tyrosine-protein kinase Fer (Homo sapiens) (UniProt P16591); test: Binding affinity to wild-type human partial length FER (S542 to T822 residues) expressed in bacterial expression system assessed as residual binding level at 1 uM by Kinomescan method relative to control
[24] = test system: Epidermal growth factor receptor (Homo sapiens), P00533 [UNDEFINED MUTATION]; test: Binding affinity to human partial length EGFR L747-S752del/P753S mutant expressed in bacterial expression system assessed as residual binding level at 1 uM by Kinomescan method relative to control; outline: as §1

Epidermal growth factor receptor (Homo sapiens), P00533 [UNDEFINED MUTATION], sequence (P00533 whole entry, looked up, stated change not applied, the tested form may be a part): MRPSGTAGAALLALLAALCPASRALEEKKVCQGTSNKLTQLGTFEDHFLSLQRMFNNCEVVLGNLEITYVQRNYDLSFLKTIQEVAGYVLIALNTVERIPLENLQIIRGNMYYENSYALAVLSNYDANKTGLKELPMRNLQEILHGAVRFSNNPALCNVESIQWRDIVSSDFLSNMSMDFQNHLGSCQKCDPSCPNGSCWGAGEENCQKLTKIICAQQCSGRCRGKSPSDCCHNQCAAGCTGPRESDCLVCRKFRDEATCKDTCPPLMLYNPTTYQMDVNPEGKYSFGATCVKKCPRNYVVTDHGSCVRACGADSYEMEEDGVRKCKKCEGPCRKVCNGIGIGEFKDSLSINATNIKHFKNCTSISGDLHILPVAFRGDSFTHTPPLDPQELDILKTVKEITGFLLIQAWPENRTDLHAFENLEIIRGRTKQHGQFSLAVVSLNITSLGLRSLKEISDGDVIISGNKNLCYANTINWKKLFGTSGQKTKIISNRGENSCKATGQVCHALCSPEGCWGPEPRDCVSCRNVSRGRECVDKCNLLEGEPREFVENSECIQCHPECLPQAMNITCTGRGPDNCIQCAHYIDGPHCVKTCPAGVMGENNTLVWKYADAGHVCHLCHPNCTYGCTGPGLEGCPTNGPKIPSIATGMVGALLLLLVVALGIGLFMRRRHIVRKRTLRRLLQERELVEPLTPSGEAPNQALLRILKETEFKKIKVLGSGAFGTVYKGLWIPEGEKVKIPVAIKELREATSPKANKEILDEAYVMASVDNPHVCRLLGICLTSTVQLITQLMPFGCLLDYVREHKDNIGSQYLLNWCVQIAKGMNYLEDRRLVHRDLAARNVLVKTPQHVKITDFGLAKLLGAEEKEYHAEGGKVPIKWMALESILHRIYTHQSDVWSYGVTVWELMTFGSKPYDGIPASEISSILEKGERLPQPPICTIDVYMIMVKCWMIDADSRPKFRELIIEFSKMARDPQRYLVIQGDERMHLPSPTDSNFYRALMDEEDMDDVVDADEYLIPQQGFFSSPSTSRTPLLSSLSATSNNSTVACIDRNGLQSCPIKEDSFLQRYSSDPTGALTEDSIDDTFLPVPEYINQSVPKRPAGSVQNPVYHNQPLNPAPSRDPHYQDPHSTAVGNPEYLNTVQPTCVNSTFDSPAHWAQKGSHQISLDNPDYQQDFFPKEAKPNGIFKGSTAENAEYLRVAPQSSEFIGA
Phosphatidylinositol 4-kinase beta (Homo sapiens), sequence (Q9UBF8 2-816 limits assumed): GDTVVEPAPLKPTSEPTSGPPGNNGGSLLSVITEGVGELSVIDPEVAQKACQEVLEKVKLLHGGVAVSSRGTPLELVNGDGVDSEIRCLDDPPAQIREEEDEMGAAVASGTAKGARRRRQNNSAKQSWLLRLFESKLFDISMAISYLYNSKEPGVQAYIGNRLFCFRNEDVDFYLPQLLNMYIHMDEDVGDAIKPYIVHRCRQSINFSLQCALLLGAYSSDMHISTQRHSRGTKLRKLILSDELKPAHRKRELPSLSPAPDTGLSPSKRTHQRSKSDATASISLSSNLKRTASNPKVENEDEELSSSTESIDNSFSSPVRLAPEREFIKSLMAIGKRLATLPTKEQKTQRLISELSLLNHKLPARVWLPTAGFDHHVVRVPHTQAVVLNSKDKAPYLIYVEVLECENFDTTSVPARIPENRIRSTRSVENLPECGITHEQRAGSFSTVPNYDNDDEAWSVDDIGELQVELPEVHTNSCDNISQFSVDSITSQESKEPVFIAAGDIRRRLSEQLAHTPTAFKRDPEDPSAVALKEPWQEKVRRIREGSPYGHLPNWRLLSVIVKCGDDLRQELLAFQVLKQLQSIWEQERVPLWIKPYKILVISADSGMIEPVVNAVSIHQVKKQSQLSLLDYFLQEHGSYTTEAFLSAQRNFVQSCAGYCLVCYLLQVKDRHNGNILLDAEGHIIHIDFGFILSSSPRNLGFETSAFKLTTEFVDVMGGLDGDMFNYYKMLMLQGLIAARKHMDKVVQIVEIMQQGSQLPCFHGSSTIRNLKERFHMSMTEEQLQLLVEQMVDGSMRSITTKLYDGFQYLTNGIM
Tyrosine-protein kinase Lck (Homo sapiens), sequence (P06239 2-509 limits assumed): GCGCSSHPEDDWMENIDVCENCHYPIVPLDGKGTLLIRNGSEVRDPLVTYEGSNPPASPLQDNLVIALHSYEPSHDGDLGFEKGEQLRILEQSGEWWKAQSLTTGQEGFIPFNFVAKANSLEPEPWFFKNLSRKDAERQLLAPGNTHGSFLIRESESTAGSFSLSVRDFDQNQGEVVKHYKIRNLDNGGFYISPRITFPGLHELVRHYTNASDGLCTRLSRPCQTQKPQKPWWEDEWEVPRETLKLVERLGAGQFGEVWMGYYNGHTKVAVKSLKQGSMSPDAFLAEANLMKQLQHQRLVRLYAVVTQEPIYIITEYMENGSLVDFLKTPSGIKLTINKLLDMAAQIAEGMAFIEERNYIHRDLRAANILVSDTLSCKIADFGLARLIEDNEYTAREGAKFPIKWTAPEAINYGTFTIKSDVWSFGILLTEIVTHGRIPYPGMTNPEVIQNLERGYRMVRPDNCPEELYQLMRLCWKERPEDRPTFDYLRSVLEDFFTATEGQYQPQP
Phosphatidylinositol 4,5-bisphosphate 3-kinase catalytic subunit gamma isoform (Homo sapiens), sequence (P48736 whole entry, looked up, the tested form may be a part, canonical isoform): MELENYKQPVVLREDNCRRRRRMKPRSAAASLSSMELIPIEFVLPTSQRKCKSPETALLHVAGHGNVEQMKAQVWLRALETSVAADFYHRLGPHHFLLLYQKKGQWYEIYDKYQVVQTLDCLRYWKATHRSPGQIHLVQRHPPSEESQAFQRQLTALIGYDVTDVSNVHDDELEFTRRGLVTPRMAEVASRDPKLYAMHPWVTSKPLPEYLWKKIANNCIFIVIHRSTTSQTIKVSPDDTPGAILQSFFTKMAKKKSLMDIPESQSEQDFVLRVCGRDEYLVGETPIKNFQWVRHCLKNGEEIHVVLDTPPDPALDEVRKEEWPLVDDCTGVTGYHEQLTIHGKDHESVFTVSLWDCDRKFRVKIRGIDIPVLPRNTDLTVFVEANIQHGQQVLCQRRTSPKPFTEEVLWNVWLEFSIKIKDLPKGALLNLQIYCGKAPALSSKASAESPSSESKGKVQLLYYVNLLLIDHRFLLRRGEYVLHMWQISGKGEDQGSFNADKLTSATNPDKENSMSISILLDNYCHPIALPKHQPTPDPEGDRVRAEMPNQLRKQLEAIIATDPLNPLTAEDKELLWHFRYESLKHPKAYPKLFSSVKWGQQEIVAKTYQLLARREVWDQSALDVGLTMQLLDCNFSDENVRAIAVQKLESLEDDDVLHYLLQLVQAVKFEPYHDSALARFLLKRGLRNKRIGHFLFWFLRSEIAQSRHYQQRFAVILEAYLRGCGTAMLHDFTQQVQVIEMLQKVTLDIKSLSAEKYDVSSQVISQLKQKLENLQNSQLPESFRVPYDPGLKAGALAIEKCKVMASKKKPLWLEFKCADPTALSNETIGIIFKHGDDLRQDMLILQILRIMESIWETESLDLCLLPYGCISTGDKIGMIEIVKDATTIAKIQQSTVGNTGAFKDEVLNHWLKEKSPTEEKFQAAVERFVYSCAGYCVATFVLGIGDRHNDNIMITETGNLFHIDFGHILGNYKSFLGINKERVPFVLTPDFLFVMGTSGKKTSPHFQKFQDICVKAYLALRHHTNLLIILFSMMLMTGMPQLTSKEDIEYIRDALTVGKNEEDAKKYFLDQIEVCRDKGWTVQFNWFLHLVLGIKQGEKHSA
Fibroblast growth factor receptor 3 (Homo sapiens), sequence (P22607 23-806 limits assumed): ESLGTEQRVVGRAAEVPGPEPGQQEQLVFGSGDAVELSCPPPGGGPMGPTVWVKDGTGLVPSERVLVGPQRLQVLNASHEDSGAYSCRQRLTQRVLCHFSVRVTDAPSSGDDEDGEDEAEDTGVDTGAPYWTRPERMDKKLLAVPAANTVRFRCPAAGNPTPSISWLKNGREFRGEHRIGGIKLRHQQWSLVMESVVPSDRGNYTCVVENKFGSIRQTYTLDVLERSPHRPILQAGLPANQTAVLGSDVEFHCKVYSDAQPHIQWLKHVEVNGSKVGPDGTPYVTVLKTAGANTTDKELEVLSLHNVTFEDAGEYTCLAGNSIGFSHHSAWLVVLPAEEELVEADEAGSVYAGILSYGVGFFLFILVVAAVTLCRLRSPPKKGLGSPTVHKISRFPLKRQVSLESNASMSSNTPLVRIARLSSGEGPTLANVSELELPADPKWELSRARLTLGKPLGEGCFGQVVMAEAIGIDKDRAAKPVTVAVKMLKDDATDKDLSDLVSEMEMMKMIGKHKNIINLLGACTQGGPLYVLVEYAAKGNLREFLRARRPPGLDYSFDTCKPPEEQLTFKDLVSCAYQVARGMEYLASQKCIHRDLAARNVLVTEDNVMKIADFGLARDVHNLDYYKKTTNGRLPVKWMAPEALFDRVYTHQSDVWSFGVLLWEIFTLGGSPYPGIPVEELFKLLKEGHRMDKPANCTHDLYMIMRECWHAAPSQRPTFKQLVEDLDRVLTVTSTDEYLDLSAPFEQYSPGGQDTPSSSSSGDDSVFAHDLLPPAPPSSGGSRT
Mitogen-activated protein kinase kinase kinase 2 (Homo sapiens), sequence (Q9Y2U5 whole entry, the tested form may be a part): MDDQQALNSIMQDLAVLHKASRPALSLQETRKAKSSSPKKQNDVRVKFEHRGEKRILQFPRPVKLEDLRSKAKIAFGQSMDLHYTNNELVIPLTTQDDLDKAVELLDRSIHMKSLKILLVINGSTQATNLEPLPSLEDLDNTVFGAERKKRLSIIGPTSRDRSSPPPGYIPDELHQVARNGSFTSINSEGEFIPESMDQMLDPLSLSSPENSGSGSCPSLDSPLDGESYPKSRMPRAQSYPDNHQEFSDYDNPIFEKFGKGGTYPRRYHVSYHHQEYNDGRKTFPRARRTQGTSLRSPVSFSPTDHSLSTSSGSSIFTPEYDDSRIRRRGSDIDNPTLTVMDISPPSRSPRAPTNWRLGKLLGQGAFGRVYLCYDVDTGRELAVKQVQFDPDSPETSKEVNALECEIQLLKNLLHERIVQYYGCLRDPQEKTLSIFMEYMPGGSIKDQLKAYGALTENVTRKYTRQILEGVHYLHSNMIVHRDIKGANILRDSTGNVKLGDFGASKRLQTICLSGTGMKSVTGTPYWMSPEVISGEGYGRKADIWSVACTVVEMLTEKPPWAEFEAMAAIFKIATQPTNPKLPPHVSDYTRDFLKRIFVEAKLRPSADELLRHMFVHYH

## C=CC(=O)Nc1cc(Nc2ncc(Cl)c(Nc3ccccc3S(=O)(=O)C(C)C)n2)c(OC)cc1N(C)CCN(C)C
[1]
  Activity: 10%
[2]
  Activity: 92%
[3]
  Activity: 66%
[4]
  Activity: 98%
[5]
  Activity: 91%
[6]
  Activity: 32%
[7]
  Activity: 56%
[8]
  Activity: 19%
[9]
  Activity: 94%
[10]
  Activity: 100%
[11]
  Activity: 0%
[12]
  Activity: 86%
[13]
  Activity: 9.6%
[14]
  Activity: 0.45%
[15]
  Activity: 57%
[16]
  Activity: 14%
[17]
  Activity: 39%
[18]
  Activity: 69%
[19]
  Activity: 58%
[20]
  Activity: 5.6%
[21]
  Activity: 94%
[22]
  Activity: 39%
[23]
  Activity: 0%
[24]
  Activity: 0%
